ChEMBL document CHEMBL1145502, “Roxithromycin favorably modifies the initial phase of resistance against infection with macrolide-resistant Streptococcus pneumoniae in a murine pneumonia model” (Antimicrob Agents Chemother, 2007)
Values after ≈ are worked out from the molar mass of the structure shown. Active and inactive are the calls of the source. The calls are words filed in the database; no cut-off is given here.

How the values were obtained:
Streptococcus pneumoniae [1] = test: Antimicrobial activity against Streptococcus pneumoniae NMU112 infected in po dosed CBA/J mouse assessed as delaying in development of bacteremia […]; type: functional, organism-based
Streptococcus pneumoniae [2] = test: Antimicrobial activity against Streptococcus pneumoniae NMU112; type: functional
How it was run: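 Broth microdilution MIC per NCCLS in Mueller-Hinton broth with 3% lysed horse blood.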

Streptococcus pneumoniae [3] = test: Reduction of pneumolysin production in Streptococcus pneumoniae NMU112 lysates at 5 ug/mL after 12 hrs by Western blot relative to control; type: functional, organism-based
How it was run: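 NMU112 at 5 × 10⁷ CFU/ml in THY cultured with macrolide at 37°C for 12 h, then whole-cell sonicated lysates run on SDS-PAGE and immunoblotted for pneumolysin. Band densitometry as mean % of drug-free culture; two cultures per dose per experiment, three experiments.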

Streptococcus pneumoniae [4] = test: Antimicrobial activity against drug-resistant Streptococcus pneumoniae NMU112 infected CBA/J mouse assessed as median survival time at 10 mg/kg, po relative to control; type: functional
How it was run: (§1)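 Male CBA/J mice, 3-4 weeks old, 28-30 g. Macrolide given by oral gavage in saline for 3 days; RXM, ERY and CLR twice daily at 12-h intervals, AZM once daily. Saline controls. 24 h after the last dose, mice were infected intratracheally with 5 × 10⁴ CFU NMU112 (erm(B)/mef(A)). Kaplan-Meier survival and median survival time, log rank test; 10 mice per group per experiment.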

Streptococcus pneumoniae [5] = test: Antimicrobial activity against Streptococcus pneumoniae NMU605; type: functional
How it was run: (§2)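 Broth microdilution MIC (NCCLS method) in Mueller-Hinton broth with 3% lysed horse blood; clinical isolates NMU605 (serotype 3) and NMUP45 (serotype 4).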

Streptococcus pneumoniae [6] = test: Antimicrobial activity against drug-resistant Streptococcus pneumoniae NMU112 infected CBA/J mouse assessed as median survival time at 5 mg/kg, po relative to control; type: functional; how it was run: as §1
Streptococcus pneumoniae [7] = test: Inhibition of pneumococcal surface protein A production in Streptococcus pneumoniae NMU112 lysates at 5 ug/mL after 12 hrs by Western blot relative to control; type: functional, organism-based
How it was run: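 Strain NMU112 (5 × 10⁷ CFU/ml in THY) cultured 12 h at 37°C with drug. Sonicated whole-cell lysates run on SDS-PAGE and Western blotted; bands measured by densitometry as % of drug-free culture. Two cultures per dose, three experiments (n = 5–6).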

Streptococcus pneumoniae [8] = test: Antimicrobial activity against Streptococcus pneumoniae NMUP45; type: functional; how it was run: as §2

| Structure (SMILES) | Activity (Streptococcus pneumoniae [1]) | MIC (Streptococcus pneumoniae [2]) [µg/mL] | Activity (Streptococcus pneumoniae [3]) | MST (Streptococcus pneumoniae [4]) [days] | MIC (Streptococcus pneumoniae [5]) [µg/mL] | MST (Streptococcus pneumoniae [6]) [days] | Activity (Streptococcus pneumoniae [7]) | MIC (Streptococcus pneumoniae [8]) [µg/mL] |
| --- | --- | --- | --- | --- | --- | --- | --- | --- |
| CC[C@H]1OC(=O)[C@H](C)[C@@H](O[C@H]2C[C@@](C)(OC)[C@@H](O)[C@H](C)O2)[C@H](C)[C@@H](O[C@@H]2O[C@H](C)C[C@H](N(C)C)[C@H]2O)[C@](C)(O)C[C@@H](C)CN(C)[C@H](C)[C@@H](O)[C@]1(C)O [AZITHROMYCIN] | Active | ≥ 256 | Active | 7.33 | 0.125 (≈ 0.167 µM) | 5.84 | Active |  |
| CC[C@H]1OC(=O)[C@H](C)[C@@H](O[C@H]2C[C@@](C)(OC)[C@@H](O)[C@H](C)O2)[C@H](C)[C@@H](O[C@@H]2O[C@H](C)C[C@H](N(C)C)[C@H]2O)[C@](C)(OC)C[C@@H](C)C(=O)[C@H](C)[C@@H](O)[C@]1(C)O [CLARITHROMYCIN] | Active | ≥ 256 | Active | 8.45 | 0.03 (≈ 0.0401 µM) | 6.82 | Active | 2 (≈ 2.67 µM) |
